Test results from ChEMBL document CHEMBL3997791, “Nanomolar-Potency Aminophenyl-1,3,5-triazine Activators of the Cystic Fibrosis Transmembrane Conductance Regulator (CFTR) Chloride Channel for Prosecretory Therapy of Dry Eye Diseases” (J Med Chem, 2017).
The source made the active and inactive calls. The calls are words filed in the database; no cut-off is given here.

Columns and labels:
[1] = Metabolic stability in rat hepatic microsomes assessed as parent compound remaining at 5 uM after 15 mins in presence of NADPH by LC-MS analysis; assay type: ADME, Microsome; conditions: liver microsomes, read-out: Stability
Method in brief: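 Compound at 5 μM incubated at 37 °C with rat liver microsomes (1 mg/mL) in potassium phosphate buffer with 1 mM NADPH; quenched with ice-cold EtOAc, centrifuged, supernatant analysed by LC/MS (C18, water/acetonitrile with 0.1% formic acid gradient, UV 254 nm) for parent remaining; mean ± SEM, n = 3.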

[2] = tested on: Mus musculus; assay: Induction of tear secretion in mouse at 250 pmol administered as single topical dose after 12 to 24 hrs by phenol red thread test; assay type: functional
Method in brief: (§1)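 Mice 8–12 weeks (25–35 g); single ocular dose of 250 pmol (100 μM) in 2.5 μL vehicle (0.3% CMC in Ringer's), both eyes treated identically, vehicle control. Tear volume by phenol red thread, 10 s in lateral canthus under isoflurane, before and at set times after dosing. 5 mice, 10 eyes per condition; two-way ANOVA with Dunnett test.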

[3] = organism: Homo sapiens; assay: Inhibition of sodium/potassium pump in human primary bronchial epithelial cells assessed as effect on short-circuit current at 10 uM after 10 mins by voltage clamp method
Method in brief: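 Primary human bronchial epithelial cells grown at air-liquid interface, mounted in Ussing chambers in symmetrical HCO3−-buffered solutions (95% O2/5% CO2, 37 °C), with Ag/AgCl electrodes. After 10 min preincubation with 10 µM compound, sequential additions were 20 µM amiloride, 20 µM forskolin, 10 µM CFTRinh-172 and 100 µM ATP. Traces represent two to four experiment sets.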

[4] = tested on: Mus musculus; assay: Induction of tear secretion in mouse assessed as minimum compound concentration required to show maximum effect administered as single topical dose at 1 to 3 hrs post dose by phenol red thread test; assay type: functional
Method in brief: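 Dose-response in mice: single ocular doses of varied amounts (down to 25 pmol) in 2.5 μL ophthalmic vehicle to both eyes, vehicle control. Tear volume by phenol red thread (10 s, lateral canthus, isoflurane anesthesia) before and at timed points after dosing; 5 mice, 10 eyes per condition.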

[5] = tested on: Mus musculus; assay: Induction of tear secretion in mouse at 250 pmol administered as single topical dose up to 8 hrs by phenol red thread test; assay type: functional; method in brief: as §1
[6] = Suppression of ATP-stimulated elevation of cytoplasmic calcium level in Fischer rat thyroid cells co-expressing YFP and human CFTR at 10 uM incubated for 5 mins by fluo-4 dye based fluorescence assay; assay type: ADME; conditions: thyroid cell
Method in brief: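 FRT cells in 96-well plates loaded with Fluo-4 NW, pretreated 5 min with 10 μM compound or control; 100 μM ATP added as calcium agonist. Fluorescence followed in plate reader with syringe pumps. Representative of two to four experiment sets.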

[7] = target: T1, Cystic fibrosis transmembrane conductance regulator (Homo sapiens, UniProt P13569); assay: Activation of human CFTR expressed in forskolin-stimulated basolateral membrane permeabilized FRT cells co-expressing YFP assessed as increase in short-circuit current by voltage clamp method; assay type: cell-based
T1 sequence (P13569 whole entry, looked up): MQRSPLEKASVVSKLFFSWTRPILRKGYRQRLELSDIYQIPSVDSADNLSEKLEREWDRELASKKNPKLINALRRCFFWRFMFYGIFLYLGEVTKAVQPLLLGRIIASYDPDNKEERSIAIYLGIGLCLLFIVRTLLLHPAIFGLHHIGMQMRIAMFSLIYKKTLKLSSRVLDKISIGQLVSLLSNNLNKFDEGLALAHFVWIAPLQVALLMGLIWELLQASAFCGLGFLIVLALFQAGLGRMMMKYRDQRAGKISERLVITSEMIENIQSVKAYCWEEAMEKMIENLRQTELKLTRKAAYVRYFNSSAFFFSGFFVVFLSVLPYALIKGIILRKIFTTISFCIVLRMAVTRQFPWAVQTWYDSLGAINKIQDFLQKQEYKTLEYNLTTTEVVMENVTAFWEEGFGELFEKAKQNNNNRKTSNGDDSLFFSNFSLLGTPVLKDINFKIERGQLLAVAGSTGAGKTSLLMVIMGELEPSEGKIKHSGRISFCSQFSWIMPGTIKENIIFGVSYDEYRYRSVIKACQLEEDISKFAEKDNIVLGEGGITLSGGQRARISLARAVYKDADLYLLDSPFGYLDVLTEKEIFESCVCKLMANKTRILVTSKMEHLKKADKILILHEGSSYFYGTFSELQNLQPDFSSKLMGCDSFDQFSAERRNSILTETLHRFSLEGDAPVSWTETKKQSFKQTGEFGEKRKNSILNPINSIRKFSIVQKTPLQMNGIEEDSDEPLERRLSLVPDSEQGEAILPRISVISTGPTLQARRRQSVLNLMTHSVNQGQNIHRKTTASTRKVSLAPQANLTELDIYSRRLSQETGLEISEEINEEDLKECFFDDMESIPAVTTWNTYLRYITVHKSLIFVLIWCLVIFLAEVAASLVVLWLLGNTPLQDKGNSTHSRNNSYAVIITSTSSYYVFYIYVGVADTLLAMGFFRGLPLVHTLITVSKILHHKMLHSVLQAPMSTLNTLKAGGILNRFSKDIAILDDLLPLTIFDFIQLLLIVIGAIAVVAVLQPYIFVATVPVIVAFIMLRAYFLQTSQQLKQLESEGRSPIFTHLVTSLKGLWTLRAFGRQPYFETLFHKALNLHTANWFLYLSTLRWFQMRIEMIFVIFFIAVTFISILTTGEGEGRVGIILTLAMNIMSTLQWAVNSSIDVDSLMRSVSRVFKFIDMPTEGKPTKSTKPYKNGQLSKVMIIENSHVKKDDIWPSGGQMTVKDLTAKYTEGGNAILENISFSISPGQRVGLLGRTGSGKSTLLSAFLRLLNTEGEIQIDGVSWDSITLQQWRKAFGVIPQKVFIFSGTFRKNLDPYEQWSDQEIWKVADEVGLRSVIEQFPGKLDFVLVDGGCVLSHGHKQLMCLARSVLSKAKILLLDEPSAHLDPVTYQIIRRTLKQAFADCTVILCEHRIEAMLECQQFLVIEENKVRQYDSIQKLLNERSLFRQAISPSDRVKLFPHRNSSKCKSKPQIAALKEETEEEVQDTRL
Method in brief: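 Ussing chamber with FRT cells co-expressing human wild-type CFTR and YFP. Basolateral side had HCO3−-buffered solution and the apical side half-Cl− solution. The basolateral membrane was permeabilized with 250 µg/mL amphotericin B. Solutions were gassed with 95% O2/5% CO2 at 37 °C. A low forskolin concentration was added first, then cumulative compound additions, then maximal forskolin and 10 µM CFTRinh-172; n = 3.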

[8] = target: T1, Cystic fibrosis transmembrane conductance regulator; assay: Activation of CFTR in human primary bronchial epithelial cells assessed as increase in short-circuit current up to 10 uM measured after 10 mins in absence of forskolin by voltage clamp method
[9] = target: T2, Solute carrier family 12 member 2 (Homo sapiens) (UniProt P55011); assay: Inhibition of NKCC1 in human primary bronchial epithelial cells assessed as effect on short-circuit current at 10 uM after 10 mins by voltage clamp method
T2 sequence (whole entry): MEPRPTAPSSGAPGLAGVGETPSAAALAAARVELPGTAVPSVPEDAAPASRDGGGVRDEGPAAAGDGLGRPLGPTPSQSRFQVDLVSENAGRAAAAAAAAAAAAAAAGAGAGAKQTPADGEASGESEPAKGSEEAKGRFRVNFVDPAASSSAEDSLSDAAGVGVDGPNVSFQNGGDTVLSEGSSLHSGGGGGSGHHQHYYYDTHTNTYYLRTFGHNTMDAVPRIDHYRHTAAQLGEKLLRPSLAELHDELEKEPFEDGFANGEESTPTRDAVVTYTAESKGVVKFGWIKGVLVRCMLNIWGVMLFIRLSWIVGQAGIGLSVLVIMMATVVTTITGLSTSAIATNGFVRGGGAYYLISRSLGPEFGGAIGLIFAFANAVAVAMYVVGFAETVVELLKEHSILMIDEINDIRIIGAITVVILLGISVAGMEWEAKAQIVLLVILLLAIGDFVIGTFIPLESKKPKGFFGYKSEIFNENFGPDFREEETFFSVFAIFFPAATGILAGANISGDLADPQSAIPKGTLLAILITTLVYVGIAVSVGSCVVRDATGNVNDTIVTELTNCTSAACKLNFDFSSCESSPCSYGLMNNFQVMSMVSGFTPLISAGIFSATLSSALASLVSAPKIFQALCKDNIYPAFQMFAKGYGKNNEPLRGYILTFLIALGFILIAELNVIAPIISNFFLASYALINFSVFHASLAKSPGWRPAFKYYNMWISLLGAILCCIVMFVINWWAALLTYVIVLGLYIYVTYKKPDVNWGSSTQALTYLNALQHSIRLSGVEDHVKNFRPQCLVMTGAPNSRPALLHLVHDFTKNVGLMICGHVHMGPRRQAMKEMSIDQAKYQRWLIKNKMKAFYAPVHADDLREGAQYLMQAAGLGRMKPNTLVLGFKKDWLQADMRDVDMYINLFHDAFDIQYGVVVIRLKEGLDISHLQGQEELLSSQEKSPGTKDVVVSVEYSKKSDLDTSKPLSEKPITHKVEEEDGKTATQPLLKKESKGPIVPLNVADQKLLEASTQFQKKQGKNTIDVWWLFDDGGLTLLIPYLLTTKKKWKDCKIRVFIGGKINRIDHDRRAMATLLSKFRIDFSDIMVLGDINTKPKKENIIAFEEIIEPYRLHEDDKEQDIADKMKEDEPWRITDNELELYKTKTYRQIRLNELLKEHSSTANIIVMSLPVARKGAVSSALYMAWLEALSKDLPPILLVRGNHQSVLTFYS
Method in brief: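 Primary human bronchial epithelial cultures (air-liquid interface) in Ussing chambers, symmetrical HCO3−-buffered solutions, 95% O2/5% CO2, 37 °C. After 10 min preincubation with 10 μM compound, sequential 20 μM amiloride, 20 μM forskolin, 10 μM CFTRinh-172, 100 μM ATP; short-circuit current recorded under voltage clamp.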

[10] = target: T1, Cystic fibrosis transmembrane conductance regulator; assay: Activation of CFTR in human primary bronchial epithelial cells assessed as increase in forskolin-stimulated short-circuit current at 0.1 uM preincubated for 10 mins followed by forskolin addition by voltage clamp method

Compound | remaining at […], 5 µM [1] [%] | Activity [2] | inhibition [3] | Activity [4] [pmol] | Activity [5] | Activity [6] | Activity [7] | Activity [8] | inhibition [9] | Activity [10]
CNc1nc(Nc2ccccc2)nc(OCC(F)(F)C(F)F)n1 | < 40 | inactive | inactive | 25 | Active | Non-Toxic | Dose-dependent effect | inactive | inactive | Active
CCN(CC)c1nc(Nc2ccc3ncsc3c2)nc(OC(C(F)(F)F)C(F)(F)F)n1 |  |  | inactive |  |  | Non-Toxic | Dose-dependent effect |  | inactive | 
